Hits are enriched below; roughly 1.6% of the tested compounds scored in any of these assays.
UHRF1 binding = UHRF1 methylated DNA binding inhibitors, primary screen, counter-screen for MBD2 inhibitor project, biochemical, TR-FRET, human UHRF1, single concentration. E3 ubiquitin-protein ligase UHRF1 (Homo sapiens), Q96T88. UHRF1 binding to methylated oligo. inhibition, % at 4.4 µM. 370,000 tested, 0.75% active. AID 687016, 2013; in the data active = inhibition above about 21%;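 note: UHRF1 SRA domain binding a hemimethylated CpG hairpin DNA probe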
MBD2 DNA inh = inhibitors of MBD2 binding to methylated DNA, primary screen, biochemical, TR-FRET, DNA-binding domain, human; Methyl-CpG-binding domain protein 2 (Homo sapiens), Q9UBB5; MBD2 binding to methylated oligonucleotide; inhibition, % at 4.4 µM; 370,000 tested, 0.31% active; AID 686964, 2013; in the data active = inhibition above about 13%
LEDGF integ inh = blockers of LEDGF/p75-dependent integrase strand transfer – biochemical, TR-FRET, high throughput, primary screen. inhibition, % at 3.7 µM. AID 743269, 2014. TR-FRET IN-LEDGF/p75 DNA integration, Eu/Cy5. HIV-1 integrase (with human LEDGF/p75). 370,000 tested, 0.64% active;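 active = inhibition above the screen-wide mean plus 3 SD, cut at about 13% in these data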;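 note: signal is the Cy5 over europium emission ratio at 671 and 618 nm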
TDP2 absorb = human TDP2 enzyme inhibitors, primary screen, biochemical, epi absorbance, recombinant enzyme; inhibition, % at 12.8 µM; 370,000 tested, 0.34% active; Tyrosyl-DNA phosphodiesterase 2 (Homo sapiens), O95551; T5PNP hydrolysis, p-nitrophenol absorbance 415 nm;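 active = inhibition above the mean of all tested compounds plus 3 SD, set per campaign, cut at about 25% in these data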
Target sequence (O95551 whole entry, looked up): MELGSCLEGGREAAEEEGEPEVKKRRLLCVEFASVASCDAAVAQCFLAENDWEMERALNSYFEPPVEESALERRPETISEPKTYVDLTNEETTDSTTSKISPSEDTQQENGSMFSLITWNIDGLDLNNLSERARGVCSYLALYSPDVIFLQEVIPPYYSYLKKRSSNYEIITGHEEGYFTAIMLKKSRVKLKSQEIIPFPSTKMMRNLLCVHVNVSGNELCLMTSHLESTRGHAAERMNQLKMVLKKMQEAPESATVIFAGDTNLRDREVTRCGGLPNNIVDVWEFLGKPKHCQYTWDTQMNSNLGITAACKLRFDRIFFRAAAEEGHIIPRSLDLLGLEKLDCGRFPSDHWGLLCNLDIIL
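System – recombinant human TDP2 · Amount – 120 nM TDP2 per well · Buffer or medium – Mg2+-containing Tris-HCl buffer, pH 7.5 · Reagent – T5PNP substrate, 5 mM · Dosing – 12.8 µM single point, 1% DMSO · Incubation – 2 h at 37 °C · Measured by – epi absorbance · Read-out basis – percent inhibition · Benchmarks – high control without enzyme, low control DMSO plus TDP2 · Repeats – singlicate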
TDP2 inh conf = human TDP2 enzyme inhibitors, retest, confirmation, biochemical, epi absorbance, recombinant enzyme | inhibition, % at 12.8 µM | 1,100 tested, 22% active | shares compounds with TDP2 absorb | absorbance read-out | AID 743263, 2014; in the data active = inhibition above about 25%
Large screens that a line does not name were inactive (follow-up assays come after a bar, where shown); ! = not active in a repeat.

COc1cc(CCC(=O)Nc2ncc(C)s2)cc(OC)c1OC	none
Cc1[nH]n(-c2ccccc2)c(=O)c1C(C[N+](=O)[O-])c1ccc(F)cc1 (stereo not given)	TDP2 absorb 38 | TDP2 inh conf inactive
Nc1c(C(=O)OCC(=O)NCc2ccccc2)[nH]c(=O)[nH]c1=O	TDP2 absorb 49 | TDP2 inh conf inactive
CN1CCN(S(=O)(=O)c2ccc(NC(=O)COc3ccccc3)cc2)CC1	none
Cc1nonc1NC(=O)CSc1nc(CCC2CCCC2)nc2ccccc12	TDP2 absorb 25 | TDP2 inh conf inactive
COc1cc(CCC(=O)Nc2nccs2)cc(OC)c1OC	TDP2 absorb 29 | TDP2 inh conf inactive
CC(NC(=O)Cc1ccccc1)c1ccccc1 (stereo not given)	none
Cn1c(SCC(=O)Nc2ccc3[nH]c(=O)[nH]c3c2)nnc1-c1ccc(F)cc1	TDP2 absorb 29 | TDP2 inh conf inactive
C=C(C)C(=O)N1CC2(CC(c3cccc(NC(=O)/C=C\C=C/C)c3)=NO2)C[C@H]1C(N)=O (stereo not given in full)	none
Cc1ccc(C2C(C#N)=C(N)Oc3n[nH]c(-c4cccs4)c32)s1 (stereo not given)	TDP2 absorb 34 | TDP2 inh conf inactive
Cc1ccc(C(=O)NC2(O)C(=O)c3ccccc3C2=O)cc1C	TDP2 absorb 73 | TDP2 inh conf 75
COc1ccc(NC(=S)Nc2ccccc2)cc1	none
CCC(CO)Oc1cc(NC(=O)c2cccc(OC)c2)c2ncn(C(C)C)c2c1 (stereo not given)	TDP2 absorb 26 | TDP2 inh conf 31
CCCCC(Sc1nc(N)c(NC(=O)c2ccco2)c(=O)[nH]1)C(=O)O (stereo not given)	TDP2 absorb 26 | TDP2 inh conf inactive
CCNC(=S)NS(=O)(=O)c1ccc(Cl)cc1	TDP2 absorb 37 | TDP2 inh conf inactive
O=C(Cc1ccccc1)NC1(O)C(=O)c2ccccc2C1=O	TDP2 absorb 64 | TDP2 inh conf 62
NC(Cc1ccc(C(F)(F)F)cc1)c1csc(NC(=O)Nc2ccccc2Cl)n1 (stereo not given)	none
Nc1ccc(NC(=S)Nc2ccccc2)cc1	TDP2 absorb 32 | TDP2 inh conf inactive
O=C(NC1(O)C(=O)c2ccccc2C1=O)c1ccc(C(F)(F)F)cc1	TDP2 absorb 37 | TDP2 inh conf 83
CCC(C(=O)O)N1C(=O)/C(=C/c2cccn2C)SC1=S (stereo not given)	none
Cc1[nH][nH]c(=O)c1C(c1ccc(-c2ccc(Cl)c(C(=O)O)c2)o1)c1c(C)[nH][nH]c1=O	TDP2 absorb 51 | TDP2 inh conf inactive
Cc1ccc(C(C[N+](=O)[O-])c2c(C)[nH]n(-c3ccccc3)c2=O)cc1 (stereo not given)	TDP2 absorb 34 | TDP2 inh conf 32
Cc1cccc(C(=O)NC2C(=O)NNC2c2ccc(Cl)cc2)c1 (stereo not given)	TDP2 absorb 30 | TDP2 inh conf inactive
CCOc1ccc2c(c1)C(C)=CC(C)(C)N2	TDP2 absorb 26 | TDP2 inh conf inactive
COc1ccc(CNCCCC(=O)Nc2c(Cl)ccc(C)c2Cl)cc1OC	TDP2 absorb 29 | TDP2 inh conf inactive
CCNC(=S)N/N=C/c1c(Cl)cccc1Cl	none
O=C(Nc1ccc2nc3n(c(=O)c2c1)CCCCC3)c1c(F)ccc([N+](=O)[O-])c1F	LEDGF integ inh 17, TDP2 absorb 25 | TDP2 inh conf 38
CN1C(=O)/C(=C/c2ccc(C(=O)Nc3ccc(O)cc3C(=O)O)cc2)SC1=S	TDP2 absorb 28 | TDP2 inh conf inactive
CCOC(=O)C1(CCOC)CCN(C(=O)c2sccc2C)CC1	TDP2 absorb 26 | TDP2 inh conf inactive
COC(=O)c1sc(-c2ccccc2)cc1NC(=O)C1CC1	none
COc1ccc(NC(=O)/C=C/c2cc(OC)c(OC)c(OC)c2)cn1	none
Cc1cc(OC(=O)c2ccccc2)n(CCC#N)n1	TDP2 absorb 50 | TDP2 inh conf inactive
Cc1[nH]c(C)c(S(=O)(=O)N(Cc2ccccc2)C(C)(C)C)c1C(=O)N1CCCC1	none
Oc1ccc(N2CCN(Cc3cc4c(cc3Br)OCCO4)CC2)cc1	none
Oc1ccc(NC(=S)Nc2ccccc2)cc1	TDP2 absorb 25! | TDP2 inh conf inactive
COc1cc(C(C)=O)ccc1OCC(O)CN1CCN(c2ccccn2)CC1 (stereo not given)	TDP2 absorb 26 | TDP2 inh conf inactive
O=C(COC(=O)c1ccccc1SCC(=O)N1CCCC1)NC1CCCCC1	TDP2 absorb 26 | TDP2 inh conf inactive
CC1(Cc2ccc(Cl)cc2)C(=O)Nc2c(Cl)ccc(Cl)c21 (stereo not given)	none
COC(=O)c1ccccc1-c1ccc(C(c2c(C)[nH][nH]c2=O)c2c(C)[nH][nH]c2=O)o1	TDP2 absorb 78 | TDP2 inh conf 36
O=C(NCCSc1c[nH]c2ccccc12)c1ccc(Br)o1	none
CCCCOP(=O)(c1ccc(N(C)C)cc1)C(O)c1ccc(OC)c(OC)c1 (stereo not given)	none
Cc1ccc(OCC(=O)NCc2n[nH]c(=O)c3ccccc23)cc1	none
Cn1c(-c2ccccc2)cnc1NCc1ccccc1	TDP2 absorb 29 | TDP2 inh conf inactive
CCOC(=O)C(C)(C)N(Cc1ccccc1C)S(=O)(=O)c1ccc(Cl)c([N+](=O)[O-])c1	none
Cc1ccc(N2C(=O)CSC2=S)cc1C	none
Cc1nc2cc(NC(=O)N(C)c3ccc4ccccc4c3)ccc2o1	TDP2 absorb 44 | TDP2 inh conf inactive
COc1cccc(-n2c(=O)c3ccccc3n3c(=S)[nH]nc23)c1	TDP2 absorb 69 | TDP2 inh conf inactive
COc1cccc(/C=N/NC(=O)CCc2n[nH]c(=O)[nH]c2=O)c1O	none
COc1ccc(/C=C2\SC(=S)N(C(Cc3ccccc3)C(=O)O)C2=O)cc1 (stereo not given)	none
CN(CCOc1ccccc1)CC(=O)Nc1ccc(S(=O)(=O)N2CCCC2)cc1	UHRF1 binding 25, TDP2 absorb 30 | TDP2 inh conf inactive
O=C(O)c1cc(-c2ccc(/C=C3/SC(=S)N(Cc4ccccc4)C3=O)o2)ccc1Cl	none
CCOC(=O)CSC1=NC(=O)/C(=C/c2ccc(Br)cc2)S1	TDP2 absorb 25 | TDP2 inh conf inactive
O=C1NC(=O)C(=Cc2ccccc2[N+](=O)[O-])S1	TDP2 absorb 25 | TDP2 inh conf 44
CC(C)(C)c1ccc(CC(=O)N2CCC2(C)C(=O)NS(=O)(=O)c2cccc(OC(F)F)c2)cc1 (stereo not given)	none
Cc1ccc(S(=O)(=O)N2CCN(C(=O)CCCOc3cccc(C)c3)CC2)cc1	none
O=C(O)Cc1c[nH]c2ccccc12	none
COC(=O)c1nc2nc(C)cc(C(F)(F)F)n2n1	none
CSCCNCc1c(C(=O)N2CCOCC2)nc2c(C)cccn12	none

High-throughput results from PubChem.
